Laboratory results published in PMC7894357 (Chemmedchem, 2020).

How the values were obtained:
[1] = Cytotoxicity: inhibition of CD4+ T-cell; type: cell-based; settings: human, CEM/0 cells (CD4+ T cells)
HIV‐2 = type: cell-based; settings: CEM-TK(-), read-out: EC50 CEM/TK− HIV‐1
Outline: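 CEM/TK⁻ cells (~3×10⁵ cells/mL) were infected with HIV‑1(III_B) or HIV‑2(ROD) at 100 CCID₅₀/mL and cultured with serial dilutions of test compound. After 4–5 days at 37 °C in humidified CO₂, giant (syncytium) cell formation was scored microscopically. EC50 is the concentration that halves giant cell formation. Values are mean ±SD of n=2–3 independent experiments.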

[2] = symmetric TriPPPro-compounds, PB pH 7.3; cited from earlier work
[3] = previous work; cited from earlier work

For `Cc1cn([C@H]2C=C[C@@H](CO)O2)c(=O)[nH]c1=O` [d4T 1, 3'‐deoxy‐2',3'‐didehydrothymidine], the CC50 [1] was greater than 50 µM and the EC50 (HIV‐2) was greater than 50 µM.

For `CCCCCCCCCC(=O)Oc1ccc(COP(=O)(OCc2ccc(OC(=O)CCCCCCCCC)cc2)OP(=O)(O)OP(=O)(O)OC[C@@H]2C=C[C@H](n3cc(C)c(=O)[nH]c3=O)O2)cc1` [γ‐(AB−C9,AB−C9)‐d4TTP], the “half-life in PB (t1/2)” value [2] is listed as 44 h and the “half-life in CEM/0 cell extracts (t1/2)” value [3] is listed as 2.8 h.

In the case of γ‐(AB−C4,AB−C4)‐d4TTP, the “half-life in PB (t1/2)” value [2] is listed as 22 h and the “half-life in CEM/0 cell extracts (t1/2)” value [3] is listed as 0.43 h.
